One data set addresses Carbonic anhydrase 1 (Homo sapiens, UniProt P00915). The data set can be described thus: Inhibition of human recombinant carbonic anhydrase 1 preincubated with enzyme for 1 hr prior to testing by phenol red-based stopped-flow CO2 hydration assay.
The target of a further data set is Carbonic anhydrase 2 (Homo sapiens, UniProt P00918). The data set can be described thus: Inhibition of human recombinant carbonic anhydrase 2 preincubated with enzyme for 1 hr prior to testing by phenol red-based stopped-flow CO2 hydration assay.
The target of another data set is Carbonic anhydrase 4 (Homo sapiens, UniProt P22748). The data set can be described thus: Inhibition of human recombinant carbonic anhydrase 4 preincubated with enzyme for 1 hr prior to testing by phenol red-based stopped-flow CO2 hydration assay.
For data set [1], the target named is Carbonic anhydrase 5A, mitochondrial (Homo sapiens, UniProt P35218). Description: Inhibition of human recombinant carbonic anhydrase 5A preincubated with enzyme for 1 hr prior to testing by phenol red-based stopped-flow CO2 hydration assay.
Data set [2] concerns the target Carbonic anhydrase 5B, mitochondrial (Homo sapiens, UniProt Q9Y2D0). The data set can be described thus: Inhibition of human recombinant carbonic anhydrase 5B preincubated with enzyme for 1 hr prior to testing by phenol red-based stopped-flow CO2 hydration assay.
Another data set deals with Carbonic anhydrase 7 (Homo sapiens, UniProt P43166). The data set can be described thus: Inhibition of human recombinant carbonic anhydrase 7 preincubated with enzyme for 1 hr prior to testing by phenol red-based stopped-flow CO2 hydration assay.
For a further data set, the target named is Carbonic anhydrase 9 (Homo sapiens, UniProt Q16790). Description: Inhibition of human recombinant carbonic anhydrase 9 preincubated with enzyme for 1 hr prior to testing by phenol red-based stopped-flow CO2 hydration assay. In kind it is single protein.
Another data set concerns the target Carbonic anhydrase 12 (Homo sapiens, UniProt O43570). The data set can be described thus: Inhibition of human recombinant carbonic anhydrase 12 preincubated with enzyme for 1 hr prior to testing by phenol red-based stopped-flow CO2 hydration assay.
Data set [3] is described as follows: Stability of compound in human plasma measured up to 120 mins by LC-MS/MS analysis. The conditions noted are these: 2 h. In kind it is ADME, cell-free. The method, boiled down:
(§1)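 Analyte (1 μM final) incubated at 37 °C in PBS, 10 mM HCl (pH 2) or human plasma. Sampling at 0, 30, 60 and 120 min, each in triplicate. Samples were quenched with acetonitrile containing verapamil internal standard, centrifuged and diluted. Read-out was LC–MS/MS with positive ESI and MRM on a PFP column.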

Data set [4] can be described thus: Stability of compound in PBS buffer measured up to 120 mins by LC-MS/MS analysis. The class given is physicochemical. The conditions noted are these: 2 h. In short, it runs like this:
as §1

Data set [5] in a line: Stability of compound in aqueous HCl solution at pH 2 measured up to 120 mins by LC-MS/MS analysis. The class given is physicochemical. The conditions noted are these: buffer, pH 2, 2 h. The method, boiled down: as §1
Data set [6] has as its system Mus musculus. The data set can be described thus: Antinociceptive activity in CD-1 albino mouse model of oxaliplatin-induced neuropathic pain assessed as decrease in pain-related behaviour measured as licking latency at 100 mg/kg, po treated on day 15 post oxaliplatin treatment and measured after 30 mins post dose by cold plate test. The class given is functional, organism-based. In short, it runs like this:
(§2)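 Male CD-1 mice (22–25 g) given oxaliplatin 2.4 mg kg–1 i.p. in 5% glucose on days 1–2, 5–9 and 12–14 (10 injections). On day 15, compounds were suspended in 1% CMC and given once orally. Cold plate held at 4 °C; latency to first hind-paw licking recorded, 30 s cutoff. Readings taken before dosing and at 15, 30, 45 and 60 min after. 12 mice per group over two sets, observers blinded.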

A short description of data set [7]: Solubility of compound in water. The class given is physicochemical. The note with it: buffer.
Data set [8] concerns Mus musculus. Description: Antinociceptive activity in orally dosed CD-1 albino mouse model of oxaliplatin-induced neuropathic pain assessed as decrease in pain-related behaviour measured as licking latency treated on day 15 post oxaliplatin treatment and measured after 15 to 60 mins post dose by cold plate test. The class given is functional, organism-based. In short, it runs like this:
as §2

Data set [9] deals with Mus musculus. The data set can be described thus: Antinociceptive activity in CD-1 albino mouse model of oxaliplatin-induced neuropathic pain assessed as decrease in pain-related behaviour measured as licking latency at 100 mg/kg, po treated on day 15 post oxaliplatin treatment and measured after 30 to 45 mins post dose by cold plate test. In kind it is functional, organism-based. In short, it runs like this:
as §2

Data set [10] in a line: Stability of compound in aqueous HCl solution assessed as half life at pH 2 measured up to 120 mins by LC-MS/MS analysis. The conditions noted are these: buffer, pH 2, 2 h. The class given is physicochemical. The method, boiled down: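 Analyte (1 μM final) incubated at 37 °C in 10 mM aqueous HCl (pH 2), sampled in triplicate at 0, 30, 60 and 120 min. Quenched with acetonitrile containing verapamil internal standard, then quantified by LC–MS/MS with positive-ion MRM. Half-life taken from the degradation profile.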

Data set [11] relates to Mus musculus. The data set can be described thus: Antinociceptive activity in CD-1 albino mouse model of oxaliplatin-induced neuropathic pain assessed as decrease in pain-related behaviour measured as licking latency at 100 mg/kg, po treated on day 15 post oxaliplatin treatment and measured after 15 mins post dose by cold plate test (reference value: 18.1 +/- 0.3 sec). The class given is functional.

Four compounds from ChEMBL document CHEMBL4402611, “Phenyl(thio)phosphon(amid)ate Benzenesulfonamides as Potent and Selective Inhibitors of Human Carbonic Anhydrases II and VII Counteract Allodynia in a Mouse Model of Oxaliplatin-Induced Neuropathy” (J Med Chem, 2020) can be followed below.

pKi: −log10 of the molar value. Calls of active or inactive are those of the source.

Carbonic anhydrase 4, sequence (P22748 whole entry): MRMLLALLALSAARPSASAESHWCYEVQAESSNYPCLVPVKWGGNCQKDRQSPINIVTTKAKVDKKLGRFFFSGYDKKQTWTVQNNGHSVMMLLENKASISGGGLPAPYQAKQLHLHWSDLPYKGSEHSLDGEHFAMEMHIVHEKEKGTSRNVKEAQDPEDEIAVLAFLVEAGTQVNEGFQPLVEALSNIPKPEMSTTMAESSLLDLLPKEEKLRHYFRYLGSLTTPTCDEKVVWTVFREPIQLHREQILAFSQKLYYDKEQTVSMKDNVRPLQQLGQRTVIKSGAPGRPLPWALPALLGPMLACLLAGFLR
Carbonic anhydrase 5A, mitochondrial, sequence (P35218 whole entry): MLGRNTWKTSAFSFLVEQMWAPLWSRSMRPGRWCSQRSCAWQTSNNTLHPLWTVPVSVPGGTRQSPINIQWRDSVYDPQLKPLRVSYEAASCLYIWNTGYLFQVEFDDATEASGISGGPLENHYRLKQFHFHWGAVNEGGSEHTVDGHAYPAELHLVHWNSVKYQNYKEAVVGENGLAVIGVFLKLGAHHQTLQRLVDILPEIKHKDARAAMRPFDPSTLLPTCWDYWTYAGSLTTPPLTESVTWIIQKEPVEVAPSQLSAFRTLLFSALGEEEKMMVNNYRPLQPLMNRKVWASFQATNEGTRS
Carbonic anhydrase 1, sequence (P00915 whole entry): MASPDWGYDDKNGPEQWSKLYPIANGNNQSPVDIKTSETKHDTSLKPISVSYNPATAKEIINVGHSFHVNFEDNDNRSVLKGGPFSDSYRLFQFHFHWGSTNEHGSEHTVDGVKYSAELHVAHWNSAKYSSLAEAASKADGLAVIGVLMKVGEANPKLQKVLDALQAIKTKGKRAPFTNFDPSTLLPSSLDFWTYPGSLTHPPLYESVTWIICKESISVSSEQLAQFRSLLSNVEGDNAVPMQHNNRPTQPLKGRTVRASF
Carbonic anhydrase 12, sequence (O43570 whole entry): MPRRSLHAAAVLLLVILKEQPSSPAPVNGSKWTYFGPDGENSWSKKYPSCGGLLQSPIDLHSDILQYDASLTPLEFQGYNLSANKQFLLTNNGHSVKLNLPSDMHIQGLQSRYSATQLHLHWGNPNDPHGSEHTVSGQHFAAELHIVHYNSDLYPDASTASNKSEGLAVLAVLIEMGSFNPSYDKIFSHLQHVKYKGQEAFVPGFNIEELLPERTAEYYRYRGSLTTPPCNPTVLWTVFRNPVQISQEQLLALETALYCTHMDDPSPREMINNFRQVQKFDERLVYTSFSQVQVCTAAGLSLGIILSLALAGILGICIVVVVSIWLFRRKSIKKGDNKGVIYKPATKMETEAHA
Carbonic anhydrase 7, sequence (P43166 whole entry): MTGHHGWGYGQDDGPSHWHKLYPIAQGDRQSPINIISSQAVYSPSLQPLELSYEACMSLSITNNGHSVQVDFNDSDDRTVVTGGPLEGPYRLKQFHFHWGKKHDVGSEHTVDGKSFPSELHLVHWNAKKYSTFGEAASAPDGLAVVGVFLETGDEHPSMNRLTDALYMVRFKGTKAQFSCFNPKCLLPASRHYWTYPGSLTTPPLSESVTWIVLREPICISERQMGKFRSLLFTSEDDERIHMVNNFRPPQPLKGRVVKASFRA
Carbonic anhydrase 5B, mitochondrial, sequence (Q9Y2D0 whole entry): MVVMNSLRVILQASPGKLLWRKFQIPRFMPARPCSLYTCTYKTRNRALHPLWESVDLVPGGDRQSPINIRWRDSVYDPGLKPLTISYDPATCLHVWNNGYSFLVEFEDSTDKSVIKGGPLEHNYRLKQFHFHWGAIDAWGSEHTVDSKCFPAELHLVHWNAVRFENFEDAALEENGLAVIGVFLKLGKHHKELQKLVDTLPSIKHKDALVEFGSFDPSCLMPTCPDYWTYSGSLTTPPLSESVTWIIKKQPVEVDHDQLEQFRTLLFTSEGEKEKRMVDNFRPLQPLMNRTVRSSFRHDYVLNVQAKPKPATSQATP

`NS(=O)(=O)c1ccc(OP(=O)(Oc2ccc(S(N)(=O)=O)cc2)c2ccccc2)cc1`: the pKi at Carbonic anhydrase 1 is 6.17; at Carbonic anhydrase 2, 8.49; at Carbonic anhydrase 4 it was 6.44; in data set [1], 6.55; in [2], 7.82; on Carbonic anhydrase 7, 8.11. Besides, the pKi on Carbonic anhydrase 9 was 7.71; on Carbonic anhydrase 12 it was 7.77. For the same compound, the Stability entry in data set [3], in data set [4] and in data set [5] was “Stable” in each case. Also, in the data set on Mus musculus [6], the result was Active. Also, in [7], the solubility entry was “Insoluble”.

For the compound `C#CCOP(=O)(Oc1ccc(S(N)(=O)=O)cc1)c1ccccc1` (racemic), the negative logarithm of the Ki (pKi) at Carbonic anhydrase 1 was 6.38; on Carbonic anhydrase 2 it was 8.44; on Carbonic anhydrase 4 it was 5.88; in data set [1], 7.09; in [2] it was 7.42; at Carbonic anhydrase 7, 7.91. Also, the pKi on Carbonic anhydrase 12 was 7.57. The Stability result in [3], in data set [4] and in data set [5] was “Stable” throughout. In the data set on Mus musculus [8], the Activity entry is “Dose-dependent effect”. Moreover, in the data set with Mus musculus [9], the outcome was Active.

In the case of `NS(=O)(=O)c1ccc(OP(=O)(c2ccccc2)N2CCCC2)cc1` (racemic), the negative logarithm of the Ki (pKi) on Carbonic anhydrase 1 was 6.62; at Carbonic anhydrase 2, 8.77; on Carbonic anhydrase 4 it was 6.51; in data set [1], 7.11; in [2], 7.59; on Carbonic anhydrase 7 it was 8.03. Besides, the values for the pKi at Carbonic anhydrase 9 and on Carbonic anhydrase 12 were 7.54 and 7.24, respectively. Besides, the Stability entry in data set [3] is on record as “Stable”; in data set [4], “Stable”; in [10] it was “Unstable”.

Regarding `CC(=O)Nc1nnc(S(N)(=O)=O)s1` [ACETAZOLAMIDE], the Time with Mus musculus [11] stood at 15.8 s.

As a reminder, the pKi is the negative decadic logarithm of the Ki, by convention in mol/L.
